Source: ChEMBL document CHEMBL1828575, “Design, synthesis and antiproliferative activities of biarylolefins based on polyhydroxylated and carbohydrate scaffolds” (Eur J Med Chem, 2011)

How the values were obtained:
Format in all cases: functional
U-251 = assay: Antitumor activity against human U251 cells after 48 hrs by SRB assay; conditions: U-251, 48 h
How it was run: (§1)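 NCI60 panel cells grown in RPMI 1640 with 5% FBS and 2 mM L-glutamine, plated at 5000–40,000 cells/well and preincubated 24 h at 37 °C, 5% CO₂. Compound was added from DMSO at five concentrations, 10-fold or 1/2 log dilutions, then incubated 48 h.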

K562 [1] = assay: Antitumor activity against human K562 cells after 48 hrs by SRB assay; conditions: K562, 48 h
How it was run: (§2)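 NCI60 panel in RPMI 1640 with 5% FBS and 2 mM L-glutamine. Cells were plated at 5000–40,000/well by doubling time, held 24 h, then time-zero plates were TCA-fixed. Five concentrations (10-fold or half-log dilutions of DMSO stocks) were applied for 48 h at 37 °C, 5% CO2. Cells were fixed with cold TCA (10% final adherent, 16% suspension) and stained with 0.4% SRB. Bound dye was dissolved in 10 mM Tris and read at 515 nm. GI50, TGI and LC50 were calculated per line.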

M14 = assay: Cytotoxicity against human M14 cells assessed as cellular growth at 10 uM after 48 hrs by SRB assay
How it was run: (§3)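 NCI60 single-dose screen of cells in RPMI 1640 with 5% FBS and 2 mM L-glutamine, preincubated 24 h at 37 °C, 5% CO₂. Cells were then exposed 48 h to compound added from DMSO stock. TCA-fixed, stained with 0.4% SRB in 1% acetic acid, dye solubilised in 10 mM Tris base and read at 515 nm. Growth is given as percent of untreated control.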

SK-MEL-2 = assay: Antitumor activity against human SK-MEL-2 cells after 48 hrs by SRB assay; conditions: SK-MEL-2, 48 h; how it was run: as §1
EKVX = assay: Cytotoxicity against human EKVX cells assessed as cellular growth at 10 uM after 48 hrs by SRB assay; how it was run: as §3
HT-29 = assay: Cytotoxicity against human HT-29 cells assessed as cellular growth at 10 uM after 48 hrs by SRB assay; how it was run: as §3
ACHN = assay: Antitumor activity against human ACHN cells after 48 hrs by SRB assay; how it was run: as §2
COLO 205 = assay: Cytotoxicity against human COLO205 cells assessed as cellular growth at 10 uM after 48 hrs by SRB assay; how it was run: as §3
A549 = assay: Antitumor activity against human A549 cells after 48 hrs by SRB assay; conditions: A549, 48 h; how it was run: as §2
PC-3 = assay: Antitumor activity against human PC3 cells after 48 hrs by SRB assay; conditions: PC-3, 48 h; how it was run: as §2
DU-145 = assay: Antitumor activity against human DU145 cells after 48 hrs by SRB assay; conditions: DU-145, 48 h; how it was run: as §2
LOX IMVI = assay: Antitumor activity against human LOXIMVI cells after 48 hrs by SRB assay; how it was run: as §2
UACC-257 = assay: Antitumor activity against human UACC257 cells after 48 hrs by SRB assay; conditions: UACC-257, 48 h; how it was run: as §1
HCT-116 = assay: Antitumor activity against human HCT116 cells after 48 hrs by SRB assay; conditions: HCT-116, 48 h; how it was run: as §2
OVCAR-8 = assay: Antitumor activity against human OVCAR8 cells after 48 hrs by SRB assay; conditions: OVCAR-8, 48 h; how it was run: as §2
SK-MEL-5 = assay: Antitumor activity against human SK-MEL-5 cells after 48 hrs by SRB assay; conditions: SK-MEL-5, 48 h; how it was run: as §1
NCI-H522 = assay: Cytotoxicity against human NCI-H522 cells assessed as cellular growth at 10 uM after 48 hrs by SRB assay
How it was run: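 NCI-60 panel lines grown in RPMI 1640 with 5% FBS and 2 mM L-glutamine. Plated at 5000–40,000 cells/well and preincubated 24 h at 37 °C, 5% CO₂, with time-zero plates fixed in TCA. Compounds, dissolved in DMSO and diluted in medium, were applied for 48 h. Cells were TCA-fixed (10% final for adherent, 16% for suspension) and stained with 0.4% SRB in 1% acetic acid. Dye was solubilised in 10 mM Tris base and read at 515 nm; growth was expressed as a percentage of untreated control.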

RPMI-8226 = assay: Antitumor activity against human RPMI8226 cells after 48 hrs by SRB assay; conditions: RPMI-8226, 48 h; how it was run: as §2
K562 [2] = assay: Cytotoxicity against human K562 cells assessed as cellular growth at 10 uM after 48 hrs by SRB assay; how it was run: as §3
MDA-MB-468 = assay: Antitumor activity against human MDA-MB-468 cells after 48 hrs by SRB assay; conditions: MDA-MB-468, 48 h; how it was run: as §2
BT-549 = assay: Cytotoxicity against human BT549 cells assessed as cellular growth at 10 uM after 48 hrs by SRB assay; how it was run: as §3
HCT-15 = assay: Cytotoxicity against human HCT15 cells assessed as cellular growth at 10 uM after 48 hrs by SRB assay; how it was run: as §3
[3] = read-out: LC50 (the source's name)
[4] = read-out: pLC50 (the source's name) (converted)

COc1ccc(/C(=C2/O[C@@H]([C@H]3COC(C)(C)O3)[C@H]3OC(C)(C)O[C@@H]23)c2cc(OC)c(OC)c(OC)c2)cc1O
GI50 (U-251): 3.84 µM | TGI (U-251): 48.2 µM | CC50 (U-251; [3]): > 100 µM | GI50 (K562 [1]; read-out: GI50): 3.22 µM | CC50 (K562 [1]; [3]): > 100 µM | TGI (K562 [1]; read-out: TGI): > 100 µM | GI50 (K562 [1]; read-out: pGI50 (converted)): 3.24 µM | CC50 (K562 [1]; [4]): > 100 µM | TGI (K562 [1]; read-out: pTGI): > 100 µM | Activity (M14): 7.95% | GI50 (SK-MEL-2): 57.9 µM | TGI (SK-MEL-2): > 100 µM | CC50 (SK-MEL-2; [3]): > 100 µM | Activity (EKVX): 90.16% | Activity (HT-29): 107.45% | GI50 (ACHN; read-out: GI50): 9.31 µM | CC50 (ACHN; [3]): > 100 µM | TGI (ACHN; read-out: TGI): > 100 µM | GI50 (ACHN; read-out: pGI50 (converted)): 9.33 µM | CC50 (ACHN; [4]): > 100 µM | TGI (ACHN; read-out: pTGI): > 100 µM | Activity (COLO 205): 120.76% | GI50 (A549; read-out: GI50): 2.32 µM | CC50 (A549; [3]): > 100 µM | TGI (A549; read-out: TGI): > 100 µM | GI50 (A549; read-out: pGI50 (converted)): 23.4 µM | CC50 (A549; [4]): > 100 µM | TGI (A549; read-out: pTGI (converted)): > 100 µM | GI50 (PC-3; read-out: GI50): 5.11 µM | CC50 (PC-3; [3]): > 100 µM | TGI (PC-3; read-out: TGI): > 100 µM | GI50 (PC-3; read-out: pGI50 (converted)): 5.13 µM | CC50 (PC-3; [4]): > 100 µM | TGI (PC-3; read-out: pTGI): > 100 µM | GI50 (DU-145; read-out: GI50): 3.29 µM | CC50 (DU-145; [3]): > 100 µM | TGI (DU-145; read-out: TGI): 13.8 µM | GI50 (DU-145; read-out: pGI50 (converted)): 3.31 µM | CC50 (DU-145; [4]): > 100 µM | TGI (DU-145; read-out: pTGI (converted)): 13.2 µM | GI50 (LOX IMVI): 5.18 µM | TGI (LOX IMVI): > 100 µM | CC50 (LOX IMVI; [3]): > 100 µM | GI50 (UACC-257; read-out: GI50): > 1 µM | CC50 (UACC-257; [3]): > 100 µM | TGI (UACC-257; read-out: TGI): > 100 µM | GI50 (UACC-257; read-out: pGI50 (converted)): 100 µM | CC50 (UACC-257; [4]): > 100 µM | TGI (UACC-257; read-out: pTGI (converted)): > 100 µM | GI50 (HCT-116): 4.14 µM | LC50 (concentration giving 50% net cell kill) (HCT-116): > 100 µM | TGI (HCT-116): > 100 µM | GI50 (OVCAR-8; read-out: GI50): 5.27 µM | CC50 (OVCAR-8; [3]): > 100 µM | TGI (OVCAR-8; read-out: TGI): > 100 µM | GI50 (OVCAR-8; read-out: pGI50 (converted)): 5.25 µM | CC50 (OVCAR-8; [4]): > 100 µM | TGI (OVCAR-8; read-out: pTGI): > 100 µM | GI50 (SK-MEL-5): 2.69 µM | LC50 (SK-MEL-5): 49.3 µM | TGI (SK-MEL-5): 11.2 µM | Activity (NCI-H522): 43.38% | LC50 (concentration killing 50% of starting cells) (RPMI-8226): > 100 µM | GI50 (RPMI-8226; read-out: GI50): 4.63 µM | TGI (RPMI-8226; read-out: TGI): > 100 µM | GI50 (RPMI-8226; read-out: pGI50 (converted)): 4.68 µM | CC50 (RPMI-8226; [4]): > 100 µM | TGI (RPMI-8226; read-out: pTGI (converted)): > 100 µM | Activity (K562 [2]): 24.28% | GI50 (MDA-MB-468; read-out: GI50): 1.45 µM | CC50 (MDA-MB-468; [3]): 80.6 µM | TGI (MDA-MB-468; read-out: TGI): 34.1 µM | GI50 (MDA-MB-468; read-out: pGI50 (converted)): 14.5 µM | CC50 (MDA-MB-468; [4]): > 100 µM | TGI (MDA-MB-468; read-out: pTGI (converted)): 33.9 µM | Activity (BT-549): 57.66% | Activity (HCT-15): 26.94%
